Data from PubChem BioAssay AID522 (The Scripps Research Institute Molecular Screening Center, 2006).
About 1,200 (1.8%) of roughly 65,000 compounds were called active.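 Rule for the calls: active = activation above the mean activation of all tested compounds plus 3 SD (cut at about 50% in these data); inactive = the rest.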 The sample as a whole holds a higher share of actives than the screen did.

What follows are molecules tested against Steroidogenic factor 1 (Homo sapiens) (UniProt Q13285) (assay: SF-1 ligand-binding domain transactivation enhancers – cell-based, CHO-K1, Gal4-SF-1 LBD, luciferase luminescence, primary screen (AID 522)). Conditions: CHO-K1 Gal4-SF-1 LBD luciferase reporter; at 10 µM; hits give high values; % increase over DMSO SF-1-specific signal.
Steroidogenic factor 1 (Homo sapiens), sequence (Q13285 whole entry, looked up, the tested form may be a part): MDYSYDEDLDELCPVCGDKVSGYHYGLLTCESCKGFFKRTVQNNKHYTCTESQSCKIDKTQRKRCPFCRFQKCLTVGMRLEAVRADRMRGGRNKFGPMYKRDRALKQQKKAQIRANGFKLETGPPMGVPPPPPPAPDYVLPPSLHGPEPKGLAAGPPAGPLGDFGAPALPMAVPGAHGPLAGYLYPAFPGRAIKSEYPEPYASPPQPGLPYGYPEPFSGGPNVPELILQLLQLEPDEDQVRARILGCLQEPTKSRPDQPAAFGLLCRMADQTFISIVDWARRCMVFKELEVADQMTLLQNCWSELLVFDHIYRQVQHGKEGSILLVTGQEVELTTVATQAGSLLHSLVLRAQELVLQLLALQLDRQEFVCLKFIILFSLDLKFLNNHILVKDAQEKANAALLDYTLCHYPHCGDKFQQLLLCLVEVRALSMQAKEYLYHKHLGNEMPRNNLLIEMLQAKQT
Method in brief: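 Material: Transient Gal4-SF-1 LBD reporter, CHO-K1 | Input: 4,000 cells/well | Dosing: One dose, 10 µM compound, 1% DMSO | Incubation: 20 h compound treatment, 37 °C | Detection: SteadyLite luciferase luminescence | Evaluation: Percent activation relative to DMSO median and mock-transfected background | Benchmarks: DMSO-treated SF-1-transfected cells as negative, DMSO-treated mock-transfected cells lacking SF-1 as background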

Compound	activation
O=C(Nc1ccc(Cl)cn1)c1cnn2cccnc12	63.8% (active)
Cc1cc(NC(=O)COc2ccc(Cl)cc2Cl)n(CCC#N)n1	28.2% (inactive)
CCn1c(COc2ccc(OC)cc2)nnc1SCC(=O)Nc1cc(OC)ccc1OC	-13.5% (inactive)
O=C(Cn1nnc(-c2ccccc2)n1)NCc1ccccc1	8.3% (inactive)
COc1ccc(NC(=O)Nc2cccc3cccnc23)cc1	65.5% (active)
CC(C)(C)NC(=O)Cn1nnc(-c2ccccc2Cl)n1	50% (active)
CCOc1nc(-c2ccc(OC)cc2)ccc1-c1noc(-c2cc(OC)c(OC)c(OC)c2)n1	-8.3% (inactive)
CCCOc1cccc(C(=O)Nc2nnn(CCC)n2)c1	26.3% (inactive)
O=C(Nc1cccnc1)c1ccc2c(c1)OCO2	13.2% (inactive)
Fc1cc(F)c2nc(N3CCOCC3)sc2c1	52.6% (active)
CCCC(=O)Nc1cccc(-c2cn3ccsc3n2)c1	45.8% (inactive)
CCc1nnc(NC(=O)CSc2nnc(Cc3ccccc3)n2-c2ccc(OC)cc2)s1	-17.5% (inactive)
COc1ccc(OC)c(C2N(c3ccccn3)C(=O)C3CCCN32)c1 (stereo unspecified)	-12.3% (inactive)
Cc1ccc(C(=O)Nc2ccc3c(c2)OCO3)cc1S(=O)(=O)N1CCCCC1	22.6% (inactive)
Cc1cccc(NC(=O)c2ccccc2NC(=O)C(C)(C)C)n1	-22.9% (inactive)
CCN(CC)C(=O)CCC(=O)Nc1ccc(C(=O)OC)cc1	-4.8% (inactive)
Cc1ccccc1N1C(=O)C2ON(c3ccccc3)C(c3ccncc3)C2C1=O (stereo unspecified)	5.4% (inactive)
COc1ccc(-n2ncc3c(N4CCCc5ccccc54)ncnc32)cc1	33.2% (inactive)
Cc1ccc(C(=O)Nc2nnc(-c3ccncc3)s2)o1	21.8% (inactive)
COc1ccc(CCNC(=O)CSc2nc(C)nc3c2oc2ccccc23)cc1OC	27.4% (inactive)
C=CCn1c(CC(=O)Nc2cccc(OC)c2)nnc1SCC(=O)NC1CCCCC1	12.8% (inactive)
CNC(=O)c1ccc2nc(NC(C)=O)sc2c1	6.1% (inactive)
Cc1ccc(C(=O)Nc2nnc(-c3cccs3)s2)cc1C	80.9% (active)
COc1ccc(N=Cc2c(O)[nH]c3ccccc23)cc1OC	60.4% (active)
COc1cc(N=Cc2c(O)[nH]c3ccccc23)cc(OC)c1OC	-0.5% (inactive)
COc1ccccc1CNC(=O)CCn1c(=O)sc2ccccc21	-21.4% (inactive)

Compound	activation
COc1ccc2c(c1)CCc1c(C(=O)N3CCc4ccccc4C3)noc1-2	2.4% (inactive)
CC(=O)OC(C(=O)NC1CCCCC1)c1ccccc1 (stereo unspecified)	-11.8% (inactive)
Cc1cccc(-n2c(N)c(C(=O)N3CCN(C)CC3)sc2=S)c1	3.5% (inactive)
COc1ccc(NC(=O)c2cccc(NC(=O)c3ccco3)c2)c(OC)c1	-29.9% (inactive)
O=C(Nc1nnc(CCc2ccccc2)s1)C1CCCO1 (stereo unspecified)	21.6% (inactive)
Fc1ccc2nc(Nc3nc4c(s3)CCCC4)sc2c1	90% (active)
CCCCOc1ccc(-c2nnc(-c3ccco3)o2)cc1	23.6% (inactive)
CCc1nnc(NC(=O)c2cccs2)s1	50% (active)
CN(C)CCSc1nc(N)c2c3c(sc2n1)COC(C)(C)C3	3.5% (inactive)
COc1ccc(CCNC(=O)c2cc(-c3ccc4c(c3)OCO4)on2)cc1OC	3.9% (inactive)
COc1ccccc1N=C1SC(C)CN1C(=O)C1CCC1 (stereo unspecified)	1.8% (inactive)
COc1cc(C2C3C(=O)N(c4ccccc4)C(=O)C3ON2c2ccccc2)ccc1O (stereo unspecified)	51.7% (active)
CCOc1ccc(Nc2oc(Cc3ccccc3)nc2C#N)cc1	39.8% (inactive)
CC(NC(=O)c1cc(-c2ccccc2)on1)c1ccccc1 (stereo unspecified)	1.6% (inactive)
O=C(c1cccc(C(=O)N2CCc3ccccc32)n1)N1CCc2ccccc21	-0.8% (inactive)
CCN1C(=O)c2cccc3c(N)ccc1c23	15.3% (inactive)
COC(=O)[C@H](C(C)C)n1c(C)c(C(C)=O)c(C(C)=O)c1C	5.7% (inactive)
COc1ccccc1OCCC(=O)OCC(=O)NC(=O)NC(C)(C)C	8.8% (inactive)
CNC(=O)NCCN1CCCC1=O	1% (inactive)
CC(Sc1sc(=S)sc1SC(C)C(=O)O)C(=O)O (stereo unspecified)	-6.9% (inactive)
O=C(Oc1cccnc1)c1cc2ccccc2oc1=O	-8.6% (inactive)
Cc1ccc(S(=O)(=O)Nc2ccc3ncccc3c2)cc1	-16.8% (inactive)
Cc1ccc(C)c2[nH]c(=O)c(CCNC(=O)CC(C)C)cc12	-11.8% (inactive)
CC(C)C[C@H](NC(=O)Nc1cccc(C(F)(F)F)c1)C(=O)O	-1.1% (inactive)
O=C(CSc1nc2[nH]ncc2c(=O)n1-c1ccccc1)N1CCCc2ccccc21	22.2% (inactive)
O=C(Nc1ccc(NC(=O)c2cccs2)cn1)c1ccco1	73.3% (active)

Compound	activation
O=C(O)C1CCCCC1C(=O)Nc1ccc(Cl)cc1 (stereo unspecified)	-2.8% (inactive)
O=C(CCc1ccccc1)Nc1cccc(-c2nnc(-c3ccco3)o2)c1	27.9% (inactive)
O=C(Nc1ncccn1)c1cccs1	18.9% (inactive)
COc1cc2cc(CN(CCN3CCCC3)C(=O)Nc3ccccc3Cl)c(=O)[nH]c2cc1OC	-8.6% (inactive)
COc1ccccc1Nc1ncnc2c1oc1ccccc12	91.8% (active)
O=C(c1cccnc1NCc1ccccc1)N1CCOCC1	-2.1% (inactive)
COc1ccc(CCN(C)C(=O)C2CCCN(Cc3ccc(OC)c(OC)c3)C2)cc1OC (stereo unspecified)	5.8% (inactive)
COc1ccccc1Nc1ncc(C(C)=O)c(C)n1	34% (inactive)
c1c2c(cc3sc(N4CCCCC4)nc13)OCCO2	-71.4% (inactive)
CN(Cc1ccccc1)C(=O)CCNC(=O)Cn1cnc2ccccc2c1=O	-16% (inactive)
CCCCOc1ccc(-c2ncc(C(=O)OCC)c(N)n2)cc1	49.8% (active)
Cc1ccc(C(c2nnnn2CS(=O)(=O)c2ccc(C)cc2)N2CCC(C(N)=O)CC2)cc1 (stereo unspecified)	-4.8% (inactive)
COc1ccc(OCC(=O)N2CCN(C(=O)COc3ccccc3)CC2)cc1	-5.8% (inactive)
COc1ccc(-c2cn3ccsc3n2)cc1	53.3% (active)
Cc1ccc(OCC(=O)Nc2ccc(-c3nnc(-c4ccco4)o3)cc2)cc1	65.5% (active)
CCOC(=O)c1ccccc1NC(=O)CC1Nc2ccccc2NC1=O (stereo unspecified)	3.2% (inactive)
O=C(CCS(=O)(=O)c1ccccc1)Nc1nc2c(s1)CCCC2	3.8% (inactive)
Fc1ccc2nc(N3CCCCC3)sc2c1	43.3% (inactive)
O=S(=O)(Nc1ccc2nc(-c3ccco3)[nH]c2c1)c1ccccc1	53.5% (active)
CC(C)(C)NC(=O)c1cc(NC(=O)c2ccco2)cc(NC(=O)c2ccco2)c1	22% (inactive)
CCCn1c(O)c(CN2CCCC(C)C2)c(C)c(C#N)c1=O (stereo unspecified)	-4.9% (inactive)
O=C(CSCc1cccs1)N1CCCC1	60.5% (active)
CN1CCN(CC(=O)Nc2sc3c(c2C#N)CCC(C(C)(C)C)C3)CC1 (stereo unspecified)	17.2% (inactive)
CCc1nnc(NC(=O)c2c(O)c3c([nH]c2=O)CCCC3)s1	29.1% (inactive)
N#Cc1nc(Cc2ccccc2)oc1NCCc1ccccc1	63.4% (active)
O=C1CC(N2CCN(C(c3ccccc3)c3ccccc3)CC2)C(=O)N1 (stereo unspecified)	-23% (inactive)

Compound	activation
c1ccc(CSc2nnc(-c3ccco3)n2Cc2ccccc2)cc1	76% (active)
CCOc1ccc2nc(NCCNS(=O)(=O)c3ccccc3)c(C#N)cc2c1	9.2% (inactive)
C=CCn1c(=O)c2ccccc2n2c(SCC(=O)N3CCCc4ccccc43)nnc12	-8.3% (inactive)
O=S(=O)(NCC1CCCO1)c1ccc2ccccc2c1 (stereo unspecified)	-16.7% (inactive)
COC(=O)Cc1cc(=O)n(-c2nc3ccccc3s2)[nH]1	-3% (inactive)
O=C(Nc1cccc(-c2nnc(-c3ccccc3)o2)c1)C1CCCO1 (stereo unspecified)	65.8% (active)
Cc1cc(NC(=O)c2cnn3cccnc23)n(-c2ccccc2)n1	2.1% (inactive)
COc1ccc(C(=O)Nc2ccc3c(c2)OCO3)cc1OC	55% (active)
COc1ccc(Cn2nnc3c(=O)[nH]c(C4CCN(C(=O)c5ccccc5Cl)CC4)nc32)cc1	-2.2% (inactive)
CCOC(=O)C1Cn2c(nc3c(c2=O)C(C)(CC)Cc2ccccc2-3)S1 (stereo unspecified)	-8.9% (inactive)
N#CC1=C(N)C(C#N)(C#N)[C@H](c2ccsc2)[C@H]2COCC=C12	-1.6% (inactive)
N#Cc1c(NC(=O)CCCN2C(=O)c3ccccc3C2=O)oc(-c2ccccc2)c1-c1ccccc1	12.7% (inactive)
COc1ccccc1N1CCN(C(=O)Cn2nnc(-c3cccs3)n2)CC1	5% (inactive)
O=c1cc(Cn2nnc(-c3ccc(Cl)cc3)n2)nc2sccn12	-5.8% (inactive)
O=C(OCC(=O)N1CCCC1)c1ccco1	14.1% (inactive)
Nc1ncc(-c2cc3ccccc3oc2=O)s1	79.3% (active)
CCOC(=O)C1CCN(C(=O)CC2C(=O)N(Cc3ccccc3)C(C)c3nc4ccccc4n32)CC1 (stereo unspecified)	14.5% (inactive)
Cc1ccc(-c2noc(CCC(N)=O)n2)cc1	9.8% (inactive)
Cc1cc2nc(-c3ccc(NC(=O)c4cccnc4)cc3)oc2cc1C	54.8% (active)
Cn1c(COc2ccc(Cl)cc2)nc2ccccc2c1=O	45% (inactive)
c1ccc(Nc2nc(-c3ccncc3)cs2)nc1	36.9% (inactive)
COc1cc(-c2nc(S(=O)(=O)c3ccc(Cl)cc3)c(N(C)C)o2)cc(OC)c1OC	-17.6% (inactive)
Cc1nnc(NC(=O)CCC(=O)N2CCC(C)CC2)s1	0.2% (inactive)
